Experimental data: ChEMBL document CHEMBL1146122, “Neuropeptide Y (NPY) Y4 receptor selective agonists based on NPY(32-36): development of an anorectic Y4 receptor selective agonist with picomolar affinity” (J Med Chem, 2006)
Non-standard residues stand in square brackets, D forms with d. Residues, ends and D or L forms follow the SMILES beside them. Nva = CCC[C@H](N)C(=O)O

Legend:
[1] = target: T1, Neuropeptide Y receptor type 2 (Homo sapiens, UniProt P49146); assay: Displacement of […] from human NPY2 receptor expressed in CHO cells; format: cell-based
T1 sequence (P49146 whole entry): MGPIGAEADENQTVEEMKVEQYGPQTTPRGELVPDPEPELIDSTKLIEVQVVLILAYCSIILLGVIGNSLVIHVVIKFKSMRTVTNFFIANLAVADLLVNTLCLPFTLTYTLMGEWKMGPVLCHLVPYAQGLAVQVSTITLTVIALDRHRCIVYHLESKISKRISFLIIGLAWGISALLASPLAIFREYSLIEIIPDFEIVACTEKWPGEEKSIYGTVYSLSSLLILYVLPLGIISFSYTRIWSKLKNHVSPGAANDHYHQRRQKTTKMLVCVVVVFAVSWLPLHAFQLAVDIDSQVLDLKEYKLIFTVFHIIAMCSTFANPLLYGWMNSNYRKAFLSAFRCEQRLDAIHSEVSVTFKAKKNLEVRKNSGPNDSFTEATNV
Method in brief: (§1)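 Competition binding on membranes (5-10 µg protein) from CHO cells stably expressing human Y1, Y2 or rat-human hybrid Y5 receptors. Radioligand 0.2 nM 125I-PYY, incubated with a range of peptide concentrations in 50 mM HEPES pH 7.3, 0.1% BSA, 2.5 mM CaCl2 and 1 mM MgCl2 for 90 min at room temperature. Bound ligand separated on PEI-treated glass fibre filters, washed with PBS and γ-counted. 1 µM NPY defined nonspecific binding. Duplicate points, three experiments, nonlinear regression.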

[2] = Displacement of […] from rat-human hybrid NPY5 receptor expressed in CHO cells; format: cell-based; method in brief: as §1
[3] = target: T2, Neuropeptide Y receptor type 4 (Homo sapiens, UniProt P50391); assay: Displacement of [125I]hPP from human NPY4 receptor expressed in CHO cells; format: cell-based
T2 sequence (P50391 whole entry): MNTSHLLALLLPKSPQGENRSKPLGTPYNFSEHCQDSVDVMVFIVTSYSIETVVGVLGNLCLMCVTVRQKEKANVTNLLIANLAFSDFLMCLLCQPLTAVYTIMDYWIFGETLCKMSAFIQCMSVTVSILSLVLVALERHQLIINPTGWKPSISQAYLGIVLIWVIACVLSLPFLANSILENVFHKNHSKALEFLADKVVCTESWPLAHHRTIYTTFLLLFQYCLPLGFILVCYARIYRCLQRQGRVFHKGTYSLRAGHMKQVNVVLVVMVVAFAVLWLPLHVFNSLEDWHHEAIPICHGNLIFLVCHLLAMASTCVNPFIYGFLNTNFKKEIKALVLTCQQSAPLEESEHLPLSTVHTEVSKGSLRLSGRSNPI
Method in brief: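 Y4 binding used membranes from CHO cells stably expressing cloned human Y4, with 125I-PP as radioligand. Competing peptides were tested over a range of concentrations in 50 mM HEPES pH 7.3, 0.1% BSA, 2.5 mM CaCl2 and 1 mM MgCl2 for 90 min at room temperature. Separation was by filtration and γ-counting. Nonspecific binding was taken with 1 µM PP. Duplicate points, three experiments, nonlinear regression.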

[4] = Selectivity for human NPY4 over rat-human hybrid NPY5 receptor
[5] = organism: Homo sapiens; assay: Selectivity for human NPY4 over NPY2 receptor
[6] = target: T1, Neuropeptide Y receptor type 2; assay: Agonist activity at human NPY2 receptor in CHO cells by inhibition of forskolin-stimulated cAMP synthesis; format: functional, cell-based
Method in brief: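 Whole-cell cAMP: Y1 in HEK293 cells; Y2, Y4 and Y5 in CHO cells; 30,000 cells/well grown 48 h. Cells preincubated 20 min at 37 °C in HBSS with 10 mM HEPES pH 7.4, 0.2% BSA, 4 mM MgCl2 and 1 mM IBMX. Then 10 min at 37 °C with forskolin (2.5 µM CHO; 5.0 µM HEK293) plus graded peptide. Ethanol lysis, 125I-cAMP flashplate readout. Triplicate points, ≥3 repeats, nonlinear regression.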

[7] = target: T3, Neuropeptide Y receptor type 1 (Homo sapiens, UniProt P25929); assay: Displacement of […] from human NPY1 receptor expressed in CHO cells; format: cell-based; method in brief: as §1
T3 sequence (P25929 whole entry): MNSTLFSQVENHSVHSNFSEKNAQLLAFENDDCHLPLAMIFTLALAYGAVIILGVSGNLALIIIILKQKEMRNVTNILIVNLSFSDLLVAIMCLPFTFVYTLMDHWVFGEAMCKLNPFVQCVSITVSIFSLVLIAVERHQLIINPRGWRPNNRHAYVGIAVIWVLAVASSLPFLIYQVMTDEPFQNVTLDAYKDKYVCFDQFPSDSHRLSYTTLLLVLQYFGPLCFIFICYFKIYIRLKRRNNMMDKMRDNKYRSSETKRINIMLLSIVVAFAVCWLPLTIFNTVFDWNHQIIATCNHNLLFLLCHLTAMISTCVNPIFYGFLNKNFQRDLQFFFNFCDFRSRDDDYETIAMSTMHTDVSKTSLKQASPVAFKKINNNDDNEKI

[8] = organism: Homo sapiens; assay: Selectivity for human NPY4 over NPY1 receptor
[9] = target: T2, Neuropeptide Y receptor type 4; assay: Agonist activity at human NPY4 receptor in CHO cells by inhibition of forskolin-stimulated cAMP synthesis

Ki [1]: 50 nM
Ki [3]: 3.9 nM
Selectivity ratio [4]: 40
Selectivity ratio [5]: 14
EC50 [6]: 1180 nM
Ki [7]: 30 nM
Selectivity ratio [8]: 10
EC50 [9]: 230 nM
Compound: CCC[C@H](NC(=O)[C@H](CCCN=C(N)N)NC(=O)[C@H](Cc1c[nH]c2ccccc12)NC(=O)[C@H](Cc1ccc(O)cc1)NC(=O)[C@H](CCCN=C(N)N)NC(=O)[C@H](CCC)NC(=O)[C@H](CCCN=C(N)N)NC(=O)[C@H](Cc1c[nH]c2ccccc12)NC(=O)[C@H](Cc1ccc(O)cc1)NC(=O)[C@H](CCCN=C(N)N)NC(=O)[C@H](CCC)NC(=O)[C@H](CCCN=C(N)N)NC(=O)[C@@H](N)Cc1c[nH]c2ccccc12)C(=O)N[C@@H](CCCN=C(N)N)C(=O)N[C@@H](Cc1ccc(O)cc1)C(N)=O (H-WR[Nva]RYWR[Nva]RYWR[Nva]RY-NH2)
Ki [2]: 160 nM
